In test [1] the test system is HEL. Briefly: Minimum cytotoxic concentration that causes a microscopically detectable alteration of cell morphology in human embryonic lung cells. The class given is functional, cell-based. Summed up: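 Human embryonic lung cells checked under the microscope. Minimum concentration producing a detectable change in cell morphology.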
In test [2] the test system is HEL. In words: The compound was tested for antiviral activity by measuring the concentration required to reduce plaque formation against Varicella zoster TK+OKA strain. It is filed as functional, cell-based. The note with it: Homo sapiens. An outline of the steps: (§1)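 Plaque reduction in human embryonic lung cells with 20 PFU virus input. EC50 is the concentration that cuts plaque formation by 50%.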

Test [3] has as its system HEL. In words: The compound was tested for antiviral activity by measuring the concentration required to reduce plaque formation against Varicella zoster TK+YS strain. The class given is functional, cell-based. The note with it: Homo sapiens. An outline of the steps:
as §1

Test [4] relates to HEL. In words: The compound was tested for antiviral activity by measuring the concentration required to reduce plaque formation against Varicella zoster TK-(deficient) 07/1 strain. The class given is functional, cell-based. The note with it: Homo sapiens. Summed up:
as §1

Test [5] has as its system HEL. In words: The compound was tested for antiviral activity by measuring the concentration required to reduce plaque formation against Varicella zoster TK-(deficient) YS/R strain. The class given is functional, cell-based. The note with it: Homo sapiens. An outline of the steps: as §1
In test [6] the test system is HEL. In words: The compound was tested for cytotoxic concentration required to reduce human embryonic lung cell growth by 50%. It is filed as functional, cell-based. Summed up:
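Human embryonic lung cell growth measured. Value is the concentration reducing cell growth by 50%.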

Test [7] has as its system FM3A. In words: The compound was tested for growth inhibitory activity against FM3A/0 tumor cell lines. The class given is functional, cell-based. Conditions: Mus musculus.
Test [8] has as its system HEL. In words: The compound was tested for antiviral activity by measuring the concentration required to reduce plaque formation against cytomegalo virus Davis strain. The class given is functional, cell-based. The note with it: Homo sapiens. An outline of the steps:
as §1

For test [9], the system named is HEp-2. Briefly: The compound was tested for growth inhibitory activity against Hep2 tumor cell lines. The note with it: Homo sapiens. The class given is functional, cell-based. Summed up: (§2)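 Monolayer cells in DMEM with 10% FBS, 2 mM glutamine, penicillin/streptomycin, 37 °C, 5% CO2, plated at 1.5 × 10^4/mL (HeLa, Hep2, MCF7, MiaPaCa2) or 2 × 10^4/mL (Hef522). MTT read-out, percent growth versus untreated controls. Mean of three parallel samples in three experiments; IC50 reported.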

For test [10], the system named is HeLa. In words: The compound was tested for growth inhibitory activity against HeLa tumor cell lines. It is filed as functional, cell-based. Conditions: Homo sapiens. An outline of the steps: as §2
The test system of test [11] is L1210. In words: The compound was tested for growth inhibitory activity against L1210/0 tumor cell lines. It is filed as functional, cell-based. Conditions: Mus musculus.
In test [12] the test system is MCF7. Briefly: The compound was tested for growth inhibitory activity against MCF-7 tumor cell lines. It is filed as functional, cell-based. Conditions: Homo sapiens. Summed up: as §2
For test [13], the system named is MIA PaCa-2. In words: The compound was tested for growth inhibitory activity against MiaPaCa2 tumor cell lines. The class given is functional, cell-based. The note with it: Homo sapiens. An outline of the steps:
as §2

Test [14] deals with MOLT-4. In words: The compound was tested for growth inhibitory activity against Molt4/C8 tumor cell lines. It is filed as functional, cell-based. Conditions: Homo sapiens.
In test [15] the test system is HEL. In words: The compound was tested for antiviral activity by measuring the concentration required to reduce plaque formation against cytomegalo virus AD-169 strain. The note with it: Homo sapiens. It is filed as functional, cell-based. Summed up: as §1
Test [16] concerns CCRF-CEM. In words: The compound was tested for growth inhibitory activity against CEM/0 tumor cell lines. The class given is functional, cell-based. Conditions: Homo sapiens.
In test [17] the test system is Hef522 normal fibroblasts (human). In words: The compound was tested for growth inhibitory activity against normal fibroblast (Hef522).

As to `O=c1[nH]c(=O)n([C@H]2C[C@H](O)[C@@H](CO)O2)cc1/C=C/Br` [BRIVUDINE], the MCC in test [1] is above 50 µM. The IC50 in test [2] is 0.001 µM; in test [3] it was 0.005 µM; in test [4], above 50 µM; in test [5] it was above 50 µM; in test [6] it was above 100 µM.

For `O=C1O/C(=C\Cn2cc(Cl)c(=O)[nH]c2=O)C(OCc2ccccc2)=C1OCc1ccccc1`, the IC50 in [7] is 16.9 µM; in test [2], 1.3 µM; in [3], above 2 µM; in test [4], above 2 µM; in test [5], 1 µM; in test [8] it was above 2 µM. The IC50 is 3 µM in [6]; 20 µM in test [9]; 40 µM in test [10]; 12.2 µM in test [11]; 60 µM in test [12]; 40 µM in test [13]. Also, the IC50 was 6.1 µM in [14], above 2 µM in [15], 6 µM in test [16] and 30 µM in [17]. In [1], the MCC was determined as 5 µM.

As to `O=C1O/C(=C\Cn2cc(I)c(=O)[nH]c2=O)C(OCc2ccccc2)=C1OCc1ccccc1`, the IC50 in [7] is 22.6 µM; in test [2], 1.3 µM; in test [3], 1.4 µM; in [4], above 2 µM; in [5] it was 1 µM; in [8], above 2 µM. The IC50 in test [6] worked out at 3 µM; in test [9], 10 µM; in [10], 30 µM; in [11], 7.5 µM; in test [12], 70 µM; in test [13], 80 µM. Moreover, the IC50 in [14] is 3.9 µM; in test [15], above 2 µM; in test [16], 3.3 µM; in test [17] it was 40 µM. In [1], the MCC amounted to 5 µM.

`O=C1O/C(=C\Cn2cc(C(F)(F)F)c(=O)[nH]c2=O)C(OCc2ccccc2)=C1OCc1ccccc1`: the IC50 stood at 3.6 µM in [7]; 0.3 µM in test [2]; 0.5 µM in test [3]; 0.5 µM in [4]; 0.3 µM in [5]; 0.4 µM in test [8]. Besides, the IC50 in [6] was found to be 1 µM; in test [9] it was 40 µM; in [10], 20 µM; in [11], 2 µM; in test [12], 40 µM; in [13] it was 30 µM. Besides, the IC50 was 0.9 µM in [14], above 0.5 µM in test [15], 1.6 µM in [16] and 60 µM in test [17]. The compound further had an MCC in test [1] of 2 µM.

`O=C1O/C(=C\Cn2cc(Br)c(=O)[nH]c2=O)C(OCc2ccccc2)=C1OCc1ccccc1`: the IC50 in test [7] was 17.1 µM; in test [2], 1.3 µM; in test [3], above 2 µM; in [4], above 2 µM; in test [5], 1 µM; in test [8] it was above 2 µM. Further, the IC50 was 3 µM in [6]; 90 µM in [9]; 30 µM in test [10]; 7.5 µM in [11]; 40 µM in test [12]; 80 µM in [13]. The 50% inhibitory concentration (IC50) in test [14] was 3.9 µM; in [15], above 2 µM; in test [16], 3.5 µM; in [17], 30 µM. This compound registered an MCC in test [1] of 5 µM.

Take `O=C1O/C(=C\Cn2cnc3c(-n4cccc4)ncnc32)C(OCc2ccccc2)=C1OCc1ccccc1`: the IC50 is above 200 µM in test [7]; 1.2 µM in test [2]; 1.5 µM in test [3]; 2.8 µM in [4]; 0.6 µM in [5]; above 0.5 µM in test [8]. In addition, the IC50 was 4 µM in test [6]; above 100 µM in test [9]; 70 µM in [10]; 110 µM in test [11]; above 100 µM in test [12]; above 100 µM in test [13]. The IC50 in test [14] was 3.9 µM; in test [15] it was above 0.5 µM; in test [16], 5.8 µM; in test [17], above 100 µM. For the same compound, the MCC in [1] was found to be 20 µM.

For the compound `O=C1O/C(=C\Cn2cc(F)c(=O)[nH]c2=O)C(OCc2ccccc2)=C1OCc1ccccc1`, the IC50 in test [7] is 3.4 µM; in [2] it was 2.6 µM; in [3], 3.8 µM; in [4], 3.5 µM; in [5] it was 2.7 µM; in [8], 3.5 µM. For the same compound, the IC50 in test [6] is 9 µM; in [9], 20 µM; in [10], 40 µM; in [11], 5.1 µM; in [12] it was 60 µM; in [13], 40 µM. Moreover, the IC50 in [14] was determined as 10.9 µM; in [15], 3.5 µM; in [16] it was 15.1 µM; in [17] it was 40 µM. In test [1], this compound showed an MCC of 20 µM.

As for `Nc1nc2c(ncn2COCCO)c(=O)[nH]1` [ACYCLOVIR], the MCC in test [1] is above 50 µM. The IC50 was 0.16 µM in test [2]; 0.78 µM in test [3]; 17 µM in [4]; 12 µM in test [5]; above 100 µM in test [6].

For the compound `O=C1O/C(=C\Cn2cnc3c(Cl)ncnc32)C(OCc2ccccc2)=C1OCc1ccccc1`, the IC50 in test [7] was 16.4 µM; in [2] it was above 5 µM; in [3], above 5 µM; in test [4] it was above 5 µM; in test [5], above 5 µM; in [8], above 5 µM. The IC50 was 8 µM in test [6]; 60 µM in [9]; 30 µM in [10]; 11.6 µM in test [11]; 40 µM in [12]; 60 µM in [13]. Also, the IC50 was 14.8 µM in [14], above 5 µM in [15], 15.9 µM in test [16] and 50 µM in test [17]. In test [1], the MCC came to 20 µM.

In test [1], `Nc1nc2c(ncn2COC(CO)CO)c(=O)[nH]1` [GANCICLOVIR] had an MCC above 50 µM. For the same compound, the IC50 in [8] is 5 µM; in [6], above 50 µM; in test [15], 1 µM.

In the case of `O=C1O/C(=C\Cn2ccc(=O)[nH]c2=O)C(OCc2ccccc2)=C1OCc1ccccc1`, the IC50 came to 17.7 µM in test [7]; 3 µM in test [2]; 3.4 µM in test [3]; 3.4 µM in test [4]; 1.8 µM in test [5]; 3.5 µM in [8]. For the same compound, the IC50 in test [6] came out at 5 µM; in test [9] it was 40 µM; in test [10], 50 µM; in [11], 12.9 µM; in [12], 20 µM; in test [13], 30 µM. Also, the IC50 in [14] was found to be 4.8 µM; in [15] it was 3.5 µM; in test [16], 13 µM; in test [17], 50 µM. For the same compound, the MCC in test [1] came out at 20 µM.

`O=C1O/C(=C/Cn2cnc3ncnc(Cl)c32)C(OCc2ccccc2)=C1OCc1ccccc1`: the IC50 in test [7] was 11.4 µM; in test [2], 5 µM; in [3], above 5 µM; in [4] it was above 5 µM; in test [5] it was 3.8 µM; in test [8] it was above 5 µM. Further, the IC50 in [6] was 20 µM; in test [9], 60 µM; in [10], 30 µM; in [11], 4.1 µM; in test [12], above 100 µM; in test [13], 40 µM. Besides, the IC50 was 6.8 µM in [14], above 5 µM in test [15], 4.4 µM in test [16] and 20 µM in test [17]. This compound also returned an MCC in test [1] of 20 µM.

Broadly, the IC50 is the concentration at which inhibition is half-maximal. Higher therefore signals lower potency.
